Measured values from ChEMBL document CHEMBL1208690, “A novel aryl-hydrazide from the marine lichen Lichina pygmaea: isolation, synthesis of derivatives, and cytotoxicity assays” (Bioorg Med Chem Lett, 2010).

Assays:
B16 [1] = experiment: Cytotoxicity activity against mouse B16 cells at 50 uM after 24 hrs by NRU assay; assay type: functional; conditions: B16, 24 h
In short: (§1)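 Neutral red uptake assay. A375 cells were seeded at 12×10³ and B16 at 10×10³ cells/well, then incubated 24 h at 37 °C in humidified 5% CO₂. Cells were exposed to compound dilutions in RPMI for 24 or 48 h. Dye was extracted with ethanol/acetic acid/water (50:1:49) and A540 read. IC50 was taken graphically from concentration-effect curves.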

B16 [2] = experiment: Cytotoxicity activity against mouse B16 cells after 48 hrs by NRU assay; assay type: functional, cell-based; conditions: B16, 48 h; in short: as §1
A-375 [3] = experiment: Cytotoxicity activity against human A375 cells after 48 hrs by NRU assay; assay type: functional, cell-based; conditions: A-375, 48 h; in short: as §1
A-375 [4] = experiment: Cytotoxicity activity against human A375 cells at 50 uM after 24 hrs by NRU assay; assay type: functional; conditions: A-375, 24 h; in short: as §1
A-375 [5] = experiment: Cytotoxicity activity against human A375 cells at 50 uM after 48 hrs by NRU assay; assay type: functional; conditions: A-375, 48 h; in short: as §1
B16 [6] = experiment: Cytotoxicity activity against mouse B16 cells after 24 hrs by NRU assay; assay type: functional, cell-based; conditions: B16, 24 h; in short: as §1
A-375 [7] = experiment: Cytotoxicity activity against human A375 cells after 24 hrs by NRU assay; assay type: functional, cell-based; conditions: A-375, 24 h; in short: as §1
B16 [8] = experiment: Cytotoxicity activity against mouse B16 cells at 50 uM after 48 hrs by NRU assay; assay type: functional; conditions: B16, 48 h; in short: as §1

O=C(CC[C@H](NC(=O)OCc1ccccc1)C(=O)OCc1ccccc1)NNc1cccc(OCc2ccccc2)c1
inhibition at 50 µM (B16 [1]): 100% | IC50 (B16 [2]): 14.5 µM | IC50 (A-375 [3]): 29 µM | inhibition at 50 µM (A-375 [4]): 80% | inhibition at 50 µM (A-375 [5]): 73% | IC50 (B16 [6]): 8 µM | IC50 (A-375 [7]): 28 µM | inhibition at 50 µM (B16 [8]): 100%

COc1cc([C@@H]2c3cc4c(cc3[C@@H](O[C@@H]3O[C@@H]5CO[C@@H](C)O[C@H]5[C@H](O)[C@H]3O)[C@H]3COC(=O)[C@H]23)OCO4)cc(OC)c1O [ETOPOSIDE]
inhibition at 50 µM (B16 [1]): 100% | IC50 (B16 [2]): 0.13 µM | IC50 (A-375 [3]): 12 µM | inhibition at 50 µM (A-375 [4]): 100% | inhibition at 50 µM (A-375 [5]): 100% | IC50 (B16 [6]): 9 µM | IC50 (A-375 [7]): 19 µM | inhibition at 50 µM (B16 [8]): 100%

N[C@@H](CCC(=O)NNc1ccc(O)cc1)C(=O)O [XANTHODERMINE]
inhibition at 50 µM (B16 [1]): 100% | IC50 (B16 [2]): 0.7 µM | IC50 (A-375 [3]): > 50 µM | inhibition at 50 µM (A-375 [4]): 12% | inhibition at 50 µM (A-375 [5]): 31% | IC50 (B16 [6]): 1.6 µM | IC50 (A-375 [7]): > 50 µM | inhibition at 50 µM (B16 [8]): 100%

N[C@@H](CCC(=O)NNc1cccc(O)c1)C(=O)O
inhibition at 50 µM (B16 [1]): 100% | IC50 (B16 [2]): 12 µM | IC50 (A-375 [3]): > 50 µM | inhibition at 50 µM (A-375 [4]): 8% | inhibition at 50 µM (A-375 [5]): 14% | IC50 (B16 [6]): 12 µM | IC50 (A-375 [7]): > 50 µM | inhibition at 50 µM (B16 [8]): 100%

O=C(CC[C@H](NC(=O)OCc1ccccc1)C(=O)OCc1ccccc1)NNc1ccccc1OCc1ccccc1
inhibition at 50 µM (B16 [1]): 96% | IC50 (B16 [2]): 15 µM | IC50 (A-375 [3]): 30 µM | inhibition at 50 µM (A-375 [4]): 77% | inhibition at 50 µM (A-375 [5]): 69% | IC50 (B16 [6]): 21 µM | IC50 (A-375 [7]): 29 µM | inhibition at 50 µM (B16 [8]): 100%

COC1=C(NC(CO)CO)C[C@@](O)(CO)CC1=O [MYCOSPORINE SERINOL]
inhibition at 50 µM (B16 [1]): 34% | IC50 (B16 [2]): 27 µM | IC50 (A-375 [3]): > 50 µM | inhibition at 50 µM (A-375 [4]): 11% | inhibition at 50 µM (A-375 [5]): 20% | IC50 (B16 [6]): > 50 µM | IC50 (A-375 [7]): > 50 µM | inhibition at 50 µM (B16 [8]): 85%

O=C(CC[C@H](NC(=O)OCc1ccccc1)C(=O)OCc1ccccc1)NNc1ccc(OCc2ccccc2)cc1
inhibition at 50 µM (B16 [1]): 100% | IC50 (B16 [2]): 0.6 µM | IC50 (A-375 [3]): > 50 µM | inhibition at 50 µM (A-375 [4]): 4% | inhibition at 50 µM (A-375 [5]): 19% | IC50 (B16 [6]): 5 µM | IC50 (A-375 [7]): > 50 µM | inhibition at 50 µM (B16 [8]): 100%
